Measurements collected from several papers.
Compare with care: the assays were run in different laboratories.
Target: Protein kinase C alpha type (PRKCA, Homo sapiens, UniProt P17252)

Compound	observed	action	method	concentration	measurement	value
CCCS(=O)(=O)Nc1ccc(F)c(C(=O)c2c[nH]c3ncc(-c4ccc(Cl)cc4)cc23)c1F	enzyme activity	inhibitor	–	1 µM	inhibition	< 10%
CN(C)CCCn1cc(C2=C(c3c[nH]c4ccccc34)C(=O)NC2=O)c2ccccc21	cell-free assay	–	–	0.5 µM	remaining signal	6.27%
FC(F)(F)Oc1cccc(-c2cnc3ccc(-c4ccncc4)nn23)c1	enzyme activity	inhibitor	radiometric	1 µM	activity vs control	96%
FC(F)c1nc2ccccc2n1-c1nc(N2CCOCC2)nc(N2CCOCC2)n1	enzyme activity	inhibitor	–	10 µM	remaining activity	86%
N#CCCc1ccc2c(c1)-c1[nH]c3ccc([N+](=O)[O-])cc3c1CC(=O)N2	cell-free assay	–	–	0.5 µM	remaining signal	80.9%
CCCOc1ccc(OC)c(F)c1C(=O)c1ccc(C(=O)N[C@@H]2CNC[C@H]2NC(=O)c2ccc3[nH]ncc3c2)cc1	enzyme activity	inhibitor	–	10 µM	remaining activity	92%
Cc1ccc(NC(=O)c2ccc(C)c(C(F)(F)F)c2)cc1C#Cc1nn(C2CCC(O)CC2)c2ncnc(N)c12 (stereo not shown)	cell-free assay	–	–	10 µM	remaining signal	110%
Cc1[nH]c(/C=C2\C(=O)Nc3ccc(F)cc32)c(C)c1C(=O)N[C@H]1CCN(C(=O)N(C)C)C1	enzyme activity	inhibitor	–	1 µM	remaining activity	106%
Cc1sc(C(=O)NC2COC2)cc1-n1cc(NC(=O)Nc2c(F)cccc2Cl)cn1	enzyme activity	inhibitor	–	10 µM	remaining activity	95.9%
CC(C)(C)c1nc(-c2cccc(NS(=O)(=O)c3c(F)cccc3F)c2F)c(-c2ccnc(N)n2)s1	enzyme activity	inhibitor	radiometric	1 µM	remaining activity	100%
Cc1ccc(Nc2nccc(N(C)c3ccc4c(C)n(C)nc4c3)n2)cc1S(N)(=O)=O	enzyme activity	inhibitor	–	10 µM	inhibition	10%
COc1cc2ncnc(Nc3ccc(Oc4ccccc4)c(C)c3C)c2cc1OC	enzyme activity	inhibitor	–	1 µM	inhibition	8%
COc1cc(/C=C/C(=O)CC(=O)/C=C/c2ccc(O)c(OC)c2)ccc1O	enzyme activity	inhibitor	–	1 µM	activity vs control	106%
CN1CC(Oc2cnc(C#N)cc2-c2ccn3nc(NC(=O)C4CC4)cc3c2)C1	enzyme activity	inhibitor	–	1 µM	inhibition	2%
CCN(CC)CCNC(=O)c1c(C)[nH]c(/C=C2\C(=O)Nc3ccc(F)cc32)c1C	enzyme activity	inhibitor	–	0.1 µM	remaining activity	101%
CN(C)C[C@H]1CCn2c(c(C3=C(c4cn(C)c5ccccc45)C(=O)NC3=O)c3ccccc32)C1	cell-free assay	–	–	0.5 µM	remaining signal	2.58%
O=C(Nc1cnn(-c2csc(C(=O)NC3COC3)c2)c1)Nc1c(F)cccc1Cl	enzyme activity	inhibitor	–	5 µM	remaining activity	90.7%
CC/C(=N\NC(=O)NCc1cccc(O)c1)c1ccc(O)c(C)c1O	enzyme activity	inhibitor	–	0.1 µM	inhibition	2.6%
COc1cc(Cl)c(C(=O)N[C@@H](CN[C@H]2CC[C@@H](N)CC2)Cc2ccc(C#N)cc2)cc1-c1ccc(CN[C@H](C)c2ccc(C)cc2)o1	enzyme activity	inhibitor	–	1 µM	remaining activity	97%
COc1cc(Nc2cnc(C#N)c(O[C@H](C)CN(C)C)n2)ncc1-c1cnn(C)c1	enzyme activity	inhibitor	radiometric	1 µM	remaining activity	115%
CC(C)(O)[C@H]1CC[C@H](Nc2ccc3ncc(-c4cccc(C(F)(F)F)c4)n3n2)CC1	enzyme activity	inhibitor	–	1 µM	remaining activity	69.5%
CS(=O)(=O)Nc1cccc(-c2csc(NC(=O)CSc3nc4nccnc4c(=O)n3CCc3ccccc3)n2)c1	enzyme activity	inhibitor	–	10 µM	inhibition	1%
